In brackets after ≈: the same amount, converted by molar mass. One block for each compound: values may come before it. Activity calls are given as the source filed them. No cut-off for these calls is given here.
Legend:
[1] = molecular target: T1, Coagulation factor XI (Homo sapiens, UniProt P03951); experiment: Inhibition of human coagulation factor 11a using p-nitroaniline as substrate assessed as substrate hydrolysis by spectrophotometry
In short: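 Human enzyme Ki, averaged over multiple determinations (n = 2).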

[2] = test system: Plasma; experiment: Anticoagulant activity in healthy human plasma assessed as concentration required to cause two fold prolongation of activated partial thromboplastin time; type: functional
[3] = Half life in human liver microsomes; type: ADME
[4] = Solubility in 50 mM pH 6.5 phosphate buffer using amorphous form of compound; type: physicochemical
[5] = Half life in rat at 1 mg/kg, iv; type: ADME, organism-based; conditions: in vivo
[6] = test system: Oryctolagus cuniculus; experiment: Antithrombotic activity in iv dosed rabbit model of electrically induced carotid arterial thrombosis assessed as increase in integrated blood flow of the injured artery; type: functional, organism-based
[7] = test system: Oryctolagus cuniculus; experiment: Antithrombotic activity in iv dosed rabbit model of electrically induced carotid arterial thrombosis assessed as reduction in thrombus formation; type: functional, organism-based
[8] = test system: Plasma; experiment: Anticoagulant activity in rabbit plasma assessed as prolongation of prothrombin time at 100 uM; type: functional, cell-free; conditions: Oryctolagus cuniculus
[9] = test system: Plasma; experiment: Anticoagulant activity in rabbit plasma assessed as prolongation of thrombin time at 100 uM; type: functional, cell-free; conditions: Oryctolagus cuniculus
[10] = Half life in rabbit at 1 mg/kg, iv; type: ADME, organism-based, Oryctolagus cuniculus; conditions: in vivo
In short: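 Rabbits given a single IV dose of 1 mg/kg of the HCl salt in 10% DMAc/90% D5W (5% dextrose in water), with half-life taken from the plasma PK profile.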

[11] = Half life in dog at 1 mg/kg, iv; type: ADME, organism-based, Canis lupus familiaris; conditions: in vivo
In short: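 Dogs dosed IV at 1 mg/kg with the HCl salt in 10% DMAc/10% ethanol/10% propylene glycol/70% water, with half-life from the pharmacokinetic profile.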

[12] = Half life in cynomolgus monkey at 1 mg/kg, iv; type: ADME, organism-based, Macaca fascicularis; conditions: in vivo
[13] = molecular target: T2, Coagulation factor VII (Homo sapiens, UniProt P08709); experiment: Inhibition of coagulation factor 7a (unknown origin)
T2 sequence (P08709 whole entry): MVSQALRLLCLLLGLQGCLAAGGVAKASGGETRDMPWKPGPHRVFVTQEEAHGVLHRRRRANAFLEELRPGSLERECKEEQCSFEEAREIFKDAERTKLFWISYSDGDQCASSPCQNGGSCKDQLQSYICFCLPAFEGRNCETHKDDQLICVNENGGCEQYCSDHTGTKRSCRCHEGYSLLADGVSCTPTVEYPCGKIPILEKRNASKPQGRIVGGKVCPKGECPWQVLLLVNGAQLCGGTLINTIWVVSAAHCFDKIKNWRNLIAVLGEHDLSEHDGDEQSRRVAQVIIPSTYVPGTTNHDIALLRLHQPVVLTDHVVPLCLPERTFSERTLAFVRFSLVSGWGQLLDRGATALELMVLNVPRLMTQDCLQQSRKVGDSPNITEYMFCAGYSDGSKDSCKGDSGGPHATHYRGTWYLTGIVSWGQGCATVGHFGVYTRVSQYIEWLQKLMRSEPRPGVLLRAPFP
In short: (§1)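 Ki against each human enzyme, averaged from duplicate IC50 determinations.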

[14] = molecular target: Coagulation factor X (Homo sapiens, UniProt P00742); experiment: Inhibition of coagulation factor 10a (unknown origin); in short: as §1
Sequence of Coagulation factor X (P00742 41-179 limits assumed): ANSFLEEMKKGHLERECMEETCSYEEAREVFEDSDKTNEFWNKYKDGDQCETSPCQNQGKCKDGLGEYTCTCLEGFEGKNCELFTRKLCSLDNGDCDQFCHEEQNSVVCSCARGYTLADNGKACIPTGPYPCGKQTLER
Sequence of Coagulation factor X (P00742 235-488 limits assumed): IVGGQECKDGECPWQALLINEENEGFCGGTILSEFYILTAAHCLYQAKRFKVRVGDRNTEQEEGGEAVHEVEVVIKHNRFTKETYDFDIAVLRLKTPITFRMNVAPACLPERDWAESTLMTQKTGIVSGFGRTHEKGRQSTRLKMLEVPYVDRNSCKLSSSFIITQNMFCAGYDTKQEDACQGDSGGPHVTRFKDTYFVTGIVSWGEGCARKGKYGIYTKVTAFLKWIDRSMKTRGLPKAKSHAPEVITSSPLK

[15] = molecular target: Coagulation factor IX (Homo sapiens, UniProt P00740); experiment: Inhibition of coagulation factor 9a (unknown origin); in short: as §1
Sequence of Coagulation factor IX (P00740 47-191 limits assumed): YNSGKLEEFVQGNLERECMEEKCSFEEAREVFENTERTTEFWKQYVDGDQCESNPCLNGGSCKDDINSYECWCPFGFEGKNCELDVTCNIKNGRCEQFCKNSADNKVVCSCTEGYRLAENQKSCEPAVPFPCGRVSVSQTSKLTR
Sequence of Coagulation factor IX (P00740 227-461 limits assumed): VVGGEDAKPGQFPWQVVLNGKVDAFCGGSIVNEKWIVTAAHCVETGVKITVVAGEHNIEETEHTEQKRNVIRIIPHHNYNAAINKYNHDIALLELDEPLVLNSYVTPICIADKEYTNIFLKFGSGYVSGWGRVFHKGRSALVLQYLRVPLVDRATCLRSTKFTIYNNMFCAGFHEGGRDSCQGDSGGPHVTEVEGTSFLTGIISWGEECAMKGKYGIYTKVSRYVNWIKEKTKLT

[16] = molecular target: T3, Coagulation factor XII (Homo sapiens, UniProt P00748); experiment: Inhibition of coagulation factor 12a (unknown origin); in short: as §1
T3 sequence (P00748 whole entry): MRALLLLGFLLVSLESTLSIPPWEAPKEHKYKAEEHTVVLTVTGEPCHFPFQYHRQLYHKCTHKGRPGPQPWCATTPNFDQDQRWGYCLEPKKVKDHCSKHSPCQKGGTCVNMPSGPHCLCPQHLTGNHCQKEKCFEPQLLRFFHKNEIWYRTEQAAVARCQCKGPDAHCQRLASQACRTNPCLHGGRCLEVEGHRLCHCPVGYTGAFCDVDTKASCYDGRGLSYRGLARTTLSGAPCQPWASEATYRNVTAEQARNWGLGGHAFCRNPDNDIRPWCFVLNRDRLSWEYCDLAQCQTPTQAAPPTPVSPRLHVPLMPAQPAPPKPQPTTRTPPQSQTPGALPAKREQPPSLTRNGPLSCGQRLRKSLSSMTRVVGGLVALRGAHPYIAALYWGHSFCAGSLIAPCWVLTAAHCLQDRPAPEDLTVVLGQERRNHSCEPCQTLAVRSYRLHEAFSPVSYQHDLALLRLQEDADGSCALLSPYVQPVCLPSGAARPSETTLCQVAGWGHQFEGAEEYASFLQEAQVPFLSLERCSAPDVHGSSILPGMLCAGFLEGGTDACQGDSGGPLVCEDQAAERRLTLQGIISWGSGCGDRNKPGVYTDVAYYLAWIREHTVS

[17] = molecular target: Prothrombin (Homo sapiens, UniProt P00734); experiment: Inhibition of thrombin (unknown origin); in short: as §1
[18] = molecular target: Trypsin (Homo sapiens, UniProt P07477+P07478+P35030); experiment: Inhibition of trypsin (unknown origin); type: protein assay; in short: as §1
[19] = molecular target: Plasma kallikrein (Homo sapiens, UniProt P03952); experiment: Inhibition of plasma kallikrein (unknown origin); in short: as §1
Sequence of Plasma kallikrein (P03952 20-390 limits assumed): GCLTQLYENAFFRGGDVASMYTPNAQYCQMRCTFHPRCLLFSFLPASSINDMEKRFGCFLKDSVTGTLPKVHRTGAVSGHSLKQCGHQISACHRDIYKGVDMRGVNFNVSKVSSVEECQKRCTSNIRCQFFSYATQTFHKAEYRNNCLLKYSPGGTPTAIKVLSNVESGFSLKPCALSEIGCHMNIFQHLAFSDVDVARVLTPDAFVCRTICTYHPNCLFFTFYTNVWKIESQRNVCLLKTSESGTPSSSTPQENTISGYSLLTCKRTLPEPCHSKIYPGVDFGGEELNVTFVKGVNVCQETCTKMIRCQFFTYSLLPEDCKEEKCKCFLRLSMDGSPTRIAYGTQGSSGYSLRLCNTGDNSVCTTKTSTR
Sequence of Plasma kallikrein (P03952 391-638 limits assumed): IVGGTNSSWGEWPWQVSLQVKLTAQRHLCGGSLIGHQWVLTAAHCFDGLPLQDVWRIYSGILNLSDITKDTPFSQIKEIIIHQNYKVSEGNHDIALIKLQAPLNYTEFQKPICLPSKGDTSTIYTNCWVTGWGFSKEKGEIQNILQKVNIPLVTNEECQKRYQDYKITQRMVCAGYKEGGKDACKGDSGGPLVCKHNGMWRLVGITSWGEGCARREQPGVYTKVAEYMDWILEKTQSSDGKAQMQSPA

[20] = molecular target: Kallikrein-1 (Homo sapiens, UniProt P06870); experiment: Inhibition of tissue kallikrein (unknown origin); in short: as §1
Sequence of Kallikrein-1 (P06870 whole entry): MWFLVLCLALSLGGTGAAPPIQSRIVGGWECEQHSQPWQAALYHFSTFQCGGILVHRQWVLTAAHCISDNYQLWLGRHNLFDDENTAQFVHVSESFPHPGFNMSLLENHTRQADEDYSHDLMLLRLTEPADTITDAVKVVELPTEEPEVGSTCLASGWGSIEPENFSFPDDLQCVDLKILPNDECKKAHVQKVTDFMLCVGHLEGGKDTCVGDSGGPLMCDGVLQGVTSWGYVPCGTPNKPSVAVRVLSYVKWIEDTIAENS

[21] = Inhibition of chymotrypsin (unknown origin); parameters: species or system Homo sapiens; in short: as §1
[22] = molecular target: Tissue-type plasminogen activator (Homo sapiens, UniProt P00750); experiment: Inhibition of tPA (unknown origin); in short: as §1
Sequence of Tissue-type plasminogen activator (P00750 whole entry): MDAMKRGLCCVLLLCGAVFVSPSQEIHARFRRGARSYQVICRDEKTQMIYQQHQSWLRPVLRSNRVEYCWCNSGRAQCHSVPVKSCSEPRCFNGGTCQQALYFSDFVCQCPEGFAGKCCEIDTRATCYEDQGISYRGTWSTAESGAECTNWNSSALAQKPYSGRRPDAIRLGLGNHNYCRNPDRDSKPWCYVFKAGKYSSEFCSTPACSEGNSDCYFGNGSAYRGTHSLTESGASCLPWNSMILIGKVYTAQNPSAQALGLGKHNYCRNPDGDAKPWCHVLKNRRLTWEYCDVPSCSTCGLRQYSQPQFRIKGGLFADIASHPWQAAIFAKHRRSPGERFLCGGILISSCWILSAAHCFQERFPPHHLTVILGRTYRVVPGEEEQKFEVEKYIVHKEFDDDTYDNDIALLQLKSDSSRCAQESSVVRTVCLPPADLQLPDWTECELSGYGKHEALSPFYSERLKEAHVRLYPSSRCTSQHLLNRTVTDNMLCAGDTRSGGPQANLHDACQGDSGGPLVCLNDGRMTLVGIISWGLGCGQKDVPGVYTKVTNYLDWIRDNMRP

[23] = molecular target: Urokinase-type plasminogen activator (Homo sapiens, UniProt P00749); experiment: Inhibition of urokinase (unknown origin); in short: as §1
[24] = molecular target: Vitamin K-dependent protein C (Homo sapiens, UniProt P04070); experiment: Inhibition of APC (unknown origin); in short: as §1
Sequence of Vitamin K-dependent protein C (P04070 43-197 limits assumed): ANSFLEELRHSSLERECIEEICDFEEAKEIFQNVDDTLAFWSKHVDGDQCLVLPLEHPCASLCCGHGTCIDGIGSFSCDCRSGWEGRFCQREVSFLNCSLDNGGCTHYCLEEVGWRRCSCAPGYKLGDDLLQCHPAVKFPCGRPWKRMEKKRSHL
Sequence of Vitamin K-dependent protein C (P04070 212-461 limits assumed): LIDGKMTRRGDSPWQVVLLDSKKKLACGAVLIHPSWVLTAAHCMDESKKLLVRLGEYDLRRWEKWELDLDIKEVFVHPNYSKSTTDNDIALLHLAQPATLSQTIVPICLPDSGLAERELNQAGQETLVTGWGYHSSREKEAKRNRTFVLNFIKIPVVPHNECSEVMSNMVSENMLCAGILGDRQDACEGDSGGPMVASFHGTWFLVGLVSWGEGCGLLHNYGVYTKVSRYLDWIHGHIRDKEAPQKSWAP

[25] = Inhibition of rabbit coagulation factor 11a using p-nitroaniline as substrate assessed as substrate hydrolysis at 37 degC by spectrophotometry; parameters: species or system Oryctolagus cuniculus
[26] = molecular target: T1, Coagulation factor XI; experiment: Inhibition of human coagulation factor 11a using p-nitroaniline as substrate assessed as substrate hydrolysis at 37 degC by spectrophotometry
[27] = Unbound fraction in human plasma; type: ADME, cell-free
[28] = Unbound fraction in rabbit plasma; type: ADME, cell-free, Oryctolagus cuniculus
[29] = Unbound fraction in dog plasma; type: ADME, cell-free, Canis lupus familiaris
[30] = Unbound fraction in rat plasma; type: ADME, cell-free
[31] = Unbound fraction in cynomolgus monkey plasma; type: ADME, cell-free, Macaca fascicularis
[32] = species on record: Oryctolagus cuniculus; experiment: Toxicity in rabbit cuticle bleeding time model assessed as prologation of bleeding time at 100 uM; type: organism-based; conditions: in vivo
[33] = test system: Plasma; experiment: Anticoagulant activity in rabbit plasma assessed as prolongation of activated partial thromboplastin time at 100 uM; type: functional, Oryctolagus cuniculus
[34] = test system: Plasma; experiment: Anticoagulant activity in dog plasma assessed as concentration required to cause 1.5 fold prolongation of activated partial thromboplastin time
[35] = test system: Plasma; experiment: Anticoagulant activity in rat plasma assessed as concentration required to cause 1.5 fold prolongation of activated partial thromboplastin time
[36] = test system: Plasma; experiment: Anticoagulant activity in rabbit plasma assessed as concentration required to cause 1.5 fold prolongation of activated partial thromboplastin time
[37] = test system: Plasma; experiment: Anticoagulant activity in cynomolgus monkey plasma assessed as concentration required to cause 1.5 fold prolongation of activated partial thromboplastin time

T1 sequence (P03951 19-387 limits assumed): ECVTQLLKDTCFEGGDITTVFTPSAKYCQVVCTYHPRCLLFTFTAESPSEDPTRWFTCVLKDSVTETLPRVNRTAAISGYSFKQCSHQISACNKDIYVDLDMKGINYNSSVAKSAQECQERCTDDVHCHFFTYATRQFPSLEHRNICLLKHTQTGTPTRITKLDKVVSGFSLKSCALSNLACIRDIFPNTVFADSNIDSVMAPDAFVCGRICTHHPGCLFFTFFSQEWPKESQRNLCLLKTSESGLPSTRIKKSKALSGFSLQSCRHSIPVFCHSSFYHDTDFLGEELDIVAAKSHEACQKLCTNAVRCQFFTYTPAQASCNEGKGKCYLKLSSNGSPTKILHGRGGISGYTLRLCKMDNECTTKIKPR
T1 sequence (P03951 388-625 limits assumed): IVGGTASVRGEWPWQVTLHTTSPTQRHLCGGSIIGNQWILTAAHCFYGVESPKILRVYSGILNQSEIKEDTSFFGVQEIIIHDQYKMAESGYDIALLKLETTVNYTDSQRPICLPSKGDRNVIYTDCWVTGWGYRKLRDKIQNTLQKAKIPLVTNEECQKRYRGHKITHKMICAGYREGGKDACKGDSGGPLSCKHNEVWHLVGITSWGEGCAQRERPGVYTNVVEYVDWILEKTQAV

- Ki [1]: 0.32 nM
- half-life [3]: 6.6 min
Structure (SMILES): O=C(CCc1cc(Cl)ccc1-n1cnnn1)N[C@@H](Cc1ccccc1)c1nc(-c2ccc3[nH]c(=O)cc(O)c3c2)c(Cl)[nH]1
- 2aPTT [2]: 7.2 µM

- half-life [10]: 66 min
- half-life [11]: 66 min
- half-life [12]: 114 min
Structure (SMILES): CN1CCN(C(=O)C[C@H](NC(=O)/C=C/c2cc(Cl)ccc2-n2cnnn2)c2nc(-c3ccc4[nH]c(=O)cc(O)c4c3)c(Cl)[nH]2)CC1.Cl

- Ki [1]: 0.5 nM
- half-life [3]: 10 min
Structure (SMILES): Cc1ccc(-n2cnnn2)c(CCC(=O)N[C@@H](Cc2ccccc2)c2nc(-c3ccc4[nH]c(=O)cc(O)c4c3)c(Cl)[nH]2)c1
- 2aPTT [2]: 9.1 µM

- Ki [1]: 0.7 nM
- half-life [3]: 6.2 min
- solubility [4]: 1 µg/mL (≈ 1.56 µM)
Structure (SMILES): COC(=O)Nc1ccc(-c2nc([C@H](CC(=O)N3CCOCC3)NC(=O)/C=C/c3cc(Cl)ccc3-n3cnnn3)[nH]c2Cl)cc1
- 2aPTT [2]: 7.4 µM

- Ki [1]: 0.6 nM
- half-life [3]: 45 min
- solubility [4]: 3 µg/mL (≈ 4.4 µM)
Structure (SMILES): COC(=O)Nc1ccc(-c2nc([C@H](CC(=O)N3CCN(C(C)=O)CC3)NC(=O)/C=C/c3cc(Cl)ccc3-n3cnnn3)[nH]c2Cl)cc1
- 2aPTT [2]: 4.6 µM

Continued, compound first:

Structure (SMILES): COC(=O)Nc1ccc(-c2nc([C@H](Cc3ccccc3)NC(=O)/C=C/c3cc(Cl)ccc3-n3cnnn3)[nH]c2Cl)cc1
- Ki [1]: 3.7 nM
- 2aPTT [2]: 19 µM
- half-life [3]: 46 min
- solubility [4]: < 1 µg/mL

Structure (SMILES): CN1CCN(C(=O)C[C@H](NC(=O)/C=C/c2cc(Cl)ccc2-n2cnnn2)c2nc(-c3ccc4[nH]c(=O)cc(O)c4c3)c(Cl)[nH]2)CC1.O=C(O)C(F)(F)F
- half-life [5]: 66 min

Structure (SMILES): Cc1ccc(-n2cnnn2)c(CCC(=O)N[C@@H](Cc2ccccc2)c2nc(-c3ccc4[nH]c(=O)ccc4c3)c(Cl)[nH]2)c1
- Ki [1]: 12 nM
- 2aPTT [2]: 69 µM
- half-life [3]: 2.2 min

Structure (SMILES): COC(=O)Nc1ccc(-c2nc([C@H](CC(=O)N3CCS(=O)(=O)CC3)NC(=O)/C=C/c3cc(Cl)ccc3-n3cnnn3)[nH]c2Cl)cc1
- Ki [1]: 0.3 nM
- 2aPTT [2]: 3.6 µM
- half-life [3]: 154 min
- solubility [4]: 1 µg/mL (≈ 1.45 µM)

Structure (SMILES): CN1CCN(C(=O)C[C@H](NC(=O)/C=C/c2cc(Cl)ccc2-n2cnnn2)c2nc(-c3ccc4[nH]c(=O)cc(O)c4c3)c(Cl)[nH]2)CC1 [listing 1 of 2 here]
- Activity [6]: Dose-dependent effect
- Activity [7]: Dose-dependent effect
- Activity [8]: inactive
- Activity [9]: inactive

Structure (SMILES): O=C(/C=C/c1cc(Cl)ccc1-n1cnnn1)N[C@@H](Cc1ccccc1)c1nc(-c2ccc3[nH]c(=O)cc(O)c3c2)c(Cl)[nH]1
- Ki [1]: 0.18 nM
- 2aPTT [2]: 11 µM
- half-life [3]: 56 min

Structure (SMILES): CN1CCN(C(=O)C[C@H](NC(=O)/C=C/c2cc(Cl)ccc2-n2cnnn2)c2nc(-c3ccc4[nH]c(=O)cc(O)c4c3)c(Cl)[nH]2)CC1 [listing 2 of 2 here]
- Ki [1]: 0.04 nM
- 2aPTT [2]: 1 µM
- half-life [3]: > 200 min
- solubility [4]: 17 µg/mL (≈ 25.6 µM)
- Ki [13]: > 13300 nM
- Ki [14]: > 9000 nM
- Ki [15]: > 60000 nM
- Ki [16]: > 20000 nM
- Ki [17]: 7400 nM
- Ki [18]: 6200 nM
- Ki [19]: 7 nM
- Ki [20]: > 30000 nM
- Ki [21]: 400 nM
- Ki [22]: 29000 nM
- Ki [23]: > 1600 nM
- Ki [24]: > 54000 nM
- Ki [25]: 0.58 nM
- Ki [26]: 0.1 nM
- fraction unbound [27]: 0.08
- fraction unbound [28]: 0.07
- fraction unbound [29]: 0.18
- fraction unbound [30]: 0.026
- fraction unbound [31]: 0.08
- EC50 [7]: 530 nM
- Activity [32]: Non-toxic
- fold change (FC) [33]: 3.2
- EC1.5 [34]: 0.3 µM
- EC1.5 [35]: >20 µM
- EC1.5 [36]: 1 µM
- EC1.5 [37]: 0.3 µM

Structure (SMILES): COC(=O)Nc1ccc(-c2nc([C@H](CC(=O)N3CCN(C)CC3)NC(=O)/C=C/c3cc(Cl)ccc3-n3cnnn3)[nH]c2Cl)cc1
- Ki [1]: 0.4 nM
- 2aPTT [2]: 3.7 µM
- half-life [3]: 25 min
- solubility [4]: 44 µg/mL (≈ 67.3 µM)

Structure (SMILES): O=C(/C=C/c1cc(Cl)ccc1-n1cnnn1)N[C@@H](Cc1ccccc1)c1nc(-c2ccc3c(c2)CCC(=O)N3)c(Cl)[nH]1
- Ki [1]: 19 nM
- 2aPTT [2]: 60 µM
- half-life [3]: 48 min

Reference: ChEMBL document CHEMBL3580601, “Discovery of a Potent Parenterally Administered Factor XIa Inhibitor with Hydroxyquinolin-2(1H)-one as the P2' Moiety” (ACS Med Chem Lett, 2015)
